Laboratory results taken from publication PMC3205922 (Biochemistry, 2011).
Where two headings read alike, the source gives them in different places. Non-standard residues stand in square brackets, D forms with d. No end group written: not given here. pT = C[C@@H](OP(=O)(O)O)[C@H](N)C(=O)O

Assays:
[1] = biological target: T1, truncated wild-type LRRK2 (aa 970–2527) (Homo sapiens, UniProt Q5S007); format: biochemical; details: for KA (ATP): t-WT
[2] = biological target: T1, truncated wild-type LRRK2 (aa 970–2527); test: TR-FRET assay of PLK-peptide phosphorylation; format: biochemical
Summary of the method: (§1)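 Baculovirus-expressed truncated LRRK2 (aa 970–2527). ATP varied at several fixed PLK-peptide levels. Started with 4 nM enzyme; duplicate wells, RT, 4 h. Stopped with 10 mM EDTA; 2 nM Eu-anti-phospho-PLK added for 2 h; TR-FRET read. Initial velocities fitted by nonlinear least squares to two-substrate rate equations.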

[3] = biological target: T2, LRRK2 mutant t-G2019S (aa 970–2527) (Homo sapiens, UniProt Q5S007, G2019S); format: biochemical; details: for KA (ATP): t-G2019S
[4] = biological target: T2, LRRK2 mutant t-G2019S (aa 970–2527); test: TR-FRET assay of PLK-peptide phosphorylation, initial velocity and inhibition; format: biochemical
Summary of the method: as §1

truncated LRRK2 proteins = test: Effect of GTP or GDP on kinase activity; format: biochemical, human; details: in vitro
[5] = biological target: Truncated LRRK2 mutant G2019S (aa 970–2527) (human) (UniProt Q5S007); test: enzyme inhibition kinetics
[6] = system: t-wt LRRK2 (GTPase activity); test: Radiometric TLC assay of LRRK2-catalyzed GTP hydrolysis; format: biochemical, human; details: pH 7.4, room temperature, Michaelis-Menten fit
Summary of the method: (§2)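 Baculovirus-expressed truncated LRRK2 (aa 970–2527), wild-type or G2019S. Run in triplicate, 20 min at room temperature, quenched with 20 mM EDTA. GDP resolved by PEI-cellulose TLC (0.5 M KH2PO4, pH 3.4) and scintillation-counted. Initial velocities versus [GTP] fitted to Michaelis-Menten.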

[7] = system: mutant t-G2019S (GTPase activity); test: as above; format: biochemical, human
Summary of the method: as §2

t-wt LRRK2 = t-wt LRRK2 (Homo sapiens, UniProt Q5S007); format: biochemical; details: t-wt LRRK2 treated with NEM
[8] = biological target: Truncated wild-type LRRK2 (aa 970–2527) (human, UniProt Q5S007 970-2527); test: enzyme inhibition kinetics
Truncated wild-type LRRK2 (aa 970–2527), sequence (Q5S007 970-2527): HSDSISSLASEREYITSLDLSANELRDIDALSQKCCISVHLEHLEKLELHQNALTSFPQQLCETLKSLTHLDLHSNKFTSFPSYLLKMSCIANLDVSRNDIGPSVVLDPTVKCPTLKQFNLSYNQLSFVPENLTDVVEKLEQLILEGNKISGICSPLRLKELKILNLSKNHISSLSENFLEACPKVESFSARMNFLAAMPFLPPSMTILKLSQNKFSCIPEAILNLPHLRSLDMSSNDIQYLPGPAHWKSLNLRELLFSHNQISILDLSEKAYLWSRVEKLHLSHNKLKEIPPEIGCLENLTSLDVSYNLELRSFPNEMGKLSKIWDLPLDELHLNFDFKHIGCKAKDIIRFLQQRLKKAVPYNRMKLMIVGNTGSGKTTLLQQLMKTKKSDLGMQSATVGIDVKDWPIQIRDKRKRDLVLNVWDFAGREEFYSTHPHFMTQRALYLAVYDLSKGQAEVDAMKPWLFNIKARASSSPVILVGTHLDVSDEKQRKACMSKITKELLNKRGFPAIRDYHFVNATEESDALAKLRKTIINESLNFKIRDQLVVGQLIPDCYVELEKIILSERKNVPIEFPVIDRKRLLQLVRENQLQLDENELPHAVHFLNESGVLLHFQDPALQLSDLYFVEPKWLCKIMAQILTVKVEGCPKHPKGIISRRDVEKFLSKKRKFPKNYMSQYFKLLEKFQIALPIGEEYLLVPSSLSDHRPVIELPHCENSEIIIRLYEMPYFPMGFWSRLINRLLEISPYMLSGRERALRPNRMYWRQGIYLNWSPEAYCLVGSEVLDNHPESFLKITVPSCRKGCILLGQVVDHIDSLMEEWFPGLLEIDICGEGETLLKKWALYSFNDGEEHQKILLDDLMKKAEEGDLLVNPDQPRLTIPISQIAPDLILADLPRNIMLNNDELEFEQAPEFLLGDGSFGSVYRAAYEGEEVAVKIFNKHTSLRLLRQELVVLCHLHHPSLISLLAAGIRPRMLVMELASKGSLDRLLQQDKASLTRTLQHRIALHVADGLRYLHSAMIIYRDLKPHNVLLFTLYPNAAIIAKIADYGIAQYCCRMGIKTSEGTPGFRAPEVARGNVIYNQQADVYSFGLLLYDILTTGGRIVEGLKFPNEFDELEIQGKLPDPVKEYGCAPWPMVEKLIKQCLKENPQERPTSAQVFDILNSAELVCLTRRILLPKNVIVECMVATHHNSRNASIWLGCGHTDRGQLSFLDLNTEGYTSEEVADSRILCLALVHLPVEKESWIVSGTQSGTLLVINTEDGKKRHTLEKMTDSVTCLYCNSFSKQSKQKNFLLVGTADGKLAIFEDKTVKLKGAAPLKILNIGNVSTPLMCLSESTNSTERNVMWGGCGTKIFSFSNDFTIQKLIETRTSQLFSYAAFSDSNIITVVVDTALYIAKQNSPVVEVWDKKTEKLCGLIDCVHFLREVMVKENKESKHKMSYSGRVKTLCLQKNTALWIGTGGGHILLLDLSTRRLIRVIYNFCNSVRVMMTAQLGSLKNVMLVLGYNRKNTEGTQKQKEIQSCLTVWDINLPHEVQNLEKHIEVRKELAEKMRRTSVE

Truncated LRRK2 mutant G2019S (aa 970–2527) (human), sequence (Q5S007 970-2527 G2019S): as the sequence (Q5S007 970-2527) above, with G1050S counted along it
T2 sequence (Q5S007 970-2527 G2019S): as the sequence (Q5S007 970-2527) above, with G1050S counted along it
T1 sequence (Q5S007 970-2527): as the sequence (Q5S007 970-2527) above
t-wt LRRK2, sequence (Q5S007 970-2527): as above

With `Nc1ncnc2c1ncn2[C@@H]1O[C@H](COP(=O)(O)OP(=O)(O)OP(=O)(O)O)[C@@H](O)[C@H]1O` [ATP] the “KA (ATP)” value ([1]; phosphoryl acceptor LRRKtide) was 69 ± 6.6 µM, the “KA (ATP)” value ([1]; phosphoryl acceptor LRRKtide^S) was 77 ± 19 µM and the “KA (ATP)” value ([2]; t-WT, phosphoryl acceptor PLK-peptide) was 7.1 ± 0.7 µM. For the same molecule, the “KA (ATP)” value ([3]; phosphoryl acceptor LRRKtide) was 101 ± 16 µM, the “KA (ATP)” value ([3]; phosphoryl acceptor LRRKtide^S) was 161 ± 38 µM and the “KA (ATP)” value ([4]; phosphoryl acceptor PLK-peptide) was 10 ± 3.9 µM.

With `Nc1nc2c(ncn2[C@@H]2O[C@H](COP(=O)(O)OP(=O)(O)O)[C@@H](O)[C@H]2O)c(=O)[nH]1` [GDP] the “effect on kinase activity” value (truncated LRRK2 proteins) was “unable to detect any effect”.

In the case of RRRSLLE [PLK-peptide], the “tighter binding relative to LRRKtide” value ([2]; from differences in Km values) is reported as greater than 200 fold, the α ([2]; t-WT, TR-FRET, interaction factor (eq 3)) is reported as 0.5 ± 0.1 and the α ([4]; TR-FRET, interaction factor (eq 3)) is reported as 0.6 ± 0.3.

LRRKtide^A (peptide) was tested, and the Ki,e (variable substrate ATP, noncompetitive; LRRKtide^S phosphorylation) [5] was 800 µM, the Ki,e (variable substrate ATP, noncompetitive; PLK-peptide phosphorylation) [5] was 800 µM and the Ki,ea (variable substrate ATP, noncompetitive; LRRKtide^S phosphorylation) [5] was 500 µM. It also gave a Ki,ea (variable substrate ATP, noncompetitive; PLK-peptide phosphorylation) [5] of 500 µM, a Ki,ea (variable substrate LRRKtide^S, competitive) [5] of 500 µM and a Ki,ea (variable substrate PLK-peptide, competitive) [5] of 500 µM.

RLGRDKYKTLRQIRQ [LRRKtide] showed a Kb [1] of 87 ± 11 µM and a Kb [3] of 79 ± 11 µM.

With “RRRSLLE (Only the motif RRRSLLE is printed; The Ser is the phosphoaccept) [PLK-peptide]” the Kb ([2]; read-out: KB (phosphoryl acceptor), t-WT, TR-FRET, averaged from two independent experiments) was 0.43 ± 0.05 µM and the Kb ([4]; read-out: KB (phosphoryl acceptor), TR-FRET, averaged from two independent experiments) was 0.5 ± 0.2 µM.

For `Nc1nc2c(ncn2[C@@H]2O[C@H](COP(=O)(O)OP(=O)(O)OP(=O)(O)O)[C@@H](O)[C@H]2O)c(=O)[nH]1` [GTP], the KGTP [6] was 0.7 ± 0.1 mM, the “kcat (GTP hydrolysis)” value ([6]; triplicate) was 0.04 ± 0.004 s⁻¹ and the “decrease of GTPase activity by the mutation” value ([7]; t-G2019S versus t-wt) was 20%. The KGTP ([7]; t-G2019S, pH 7.4, room temperature, Michaelis-Menten fit) was 0.4 ± 0.1 mM, the “kcat (GTP hydrolysis)” value ([7]; t-G2019S, pH 7.4, room temperature, Michaelis-Menten fit, triplicate) was 0.03 ± 0.002 s⁻¹ and the “effect on kinase activity” value (truncated LRRK2 proteins) was “unable to detect any effect”.

For `Nc1ncnc2c1ncn2[C@@H]1O[C@H](COP(=O)(O)OP(=O)(O)O)[C@@H](O)[C@H]1O` [ADP], the inhibition mechanism ([3]; LRRKtide phosphorylation, variable substrate LRRKtide) was “noncompetitive”.

For `CCN1C(=O)C=CC1=O` [NEM, N-ethylmaleimide], the “inhibition of LRRK2, dose-response” value (t-wt LRRK2) was “complete inhibition at high NEM concentration”.

RLGRDKYK[pT]LRQIRQ (not fully specified; printed as RLGRDKYK(PO4)TLRQIRQ) [PO4-LRRKtide]: binds [8].
